Source: PubChem
Only a selection was taken, and hits are over-represented in it overall.
Diaphorase act = diaphorase activation or chemical reduction counter-screen; Diaphorase/resazurin coupled assay, resorufin fluorescence, 16 min; hits give high values; 1 = vehicle wells, 0 = NADH-free wells; activation factor at 20 µM; 190,000 compounds, 0.005% hits; AID 1229;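 active = diaphorase activity raised at least twofold by the compound at 20 µM; inactive = activation factor below 2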
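test system = bacterial diaphorase enzyme (C. kluyveri) | quantity = enzyme 0.07 U/mL final | reagent = NADH substrate 0.114 mM plus resazurin dye 0.1 mM, final | incubation = 16 min enzyme reaction, ambient temperature | buffer or medium = HEPES pH 7.4 buffer with MgCl2 and Tween 20 | signal = fluorescence of resorufin, 544 nm excitation, 590 nm emission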
PfG6PD inh = PfG6PD (Plasmodium falciparum) enzyme inhibition; PfGluPho enzyme, NADPH resazurin-diaphorase fluorescence; inhibition, % at 20 µM; 350,000 compounds, 0.78% hits; AID 504690;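 active = inhibition reaching at least a set limit at 20 µM in the primary screen, cut at about 59% in these data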;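 also: 0% = DMSO wells with substrate and 100% = DMSO wells lacking glucose-6-phosphate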
Lmaj promast = inhibitors of Leishmania major promastigote growth; Leishmania major promastigotes, resazurin fluorescence viability; inhibition, % at 10 µM; 200,000 compounds, 9% hits;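 also: promastigotes grown with compound for 44 hours at 28 °C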
Diaphorase inh = diaphorase inhibition or chemical oxidation counter-screen. diaphorase resazurin-to-resorufin fluorescence, NADH, 16 min; bacterial (C. kluyveri) enzyme, not human. inhibition, % at 20 µM. 190,000 compounds, 0.69% hits;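 active = primary screen inhibition at 20 µM above a set limit, cut at about 50% in these data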;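 also: plate controls were DMSO with full reaction for no effect and wells lacking NADH for full effect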
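System: Diaphorase enzyme from Clostridium kluyveri | Amount: Enzyme working solution with 0.14 U/mL diaphorase | Benchmarks: No-NADH positive control and DMSO neutral control | Signal: Fluorescence of resorufin formed from resazurin, Ex 544/Em 590 nm | Schedule: 16-min room-temperature incubation before reading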
G6PDH counter = counter-screen for G6PDH assay hits: L. mesenteroides G6PDH inhibition. 200,000 compounds, 0.12% hits. Purified L. mesenteroides G6PDH, diaphorase/resazurin coupled fluorescence, 45 min. AID 1020. inhibition, % at 5 µM
DTT redox prof = compounds producing H2O2 with reducing agent – biochemical, NIH compound library profiling, artefact control for MLSCN library redox annotation, primary screen; 200,000 compounds, 0.03% hits; activation, % at 10 µM; AID 878; DTT-dependent redox cycling H2O2, phenol red/HRP absorbance; 100% = 100 µM peroxide control, 0% = buffer;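 active = activation of at least 50% relative to the plate's high and low controls in the primary single-dose screen; inactive = activation below 50%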;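 also: compound incubated with DTT at 0.8 mM final as the reducing agent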
PfGluPho conf = confirmation of Plasmodium falciparum G6PD inhibitors. AID 504753. 2,400 compounds, 34% hits. recombinant PfGluPho, NADPH-diaphorase-resazurin fluorescence. shares compounds with PfG6PD inh. inhibition, % at 20 µM;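 active = inhibition of at least 50% at 20 µM in any single replicate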;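 also: 0% = DMSO with substrate and 100% = DMSO lacking glucose-6-phosphate substrate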
Diaphorase 10uM = diaphorase inhibition or oxidation at 10 uM NADPH | diaphorase-coupled resazurin reduction, fluorescence, NADPH 10 uM | inhibition, % at 20 µM | shares compounds with PfG6PD inh | 820 compounds, 39% hits | AID 504862;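 active = average inhibition reaching 50% or more with the compound at 20 µM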;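 also: resorufin red fluorescence formed as diaphorase reduces resazurin using NADPH; 0% = DMSO with enzyme and 100% = DMSO without enzyme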
Diaphorase 30uM = inhibits diaphorase or oxidizes, flagging false PfG6PD hits; shares compounds with PfG6PD inh; Diaphorase/resazurin coupled assay, resorufin fluorescence, 30 uM NADPH; inhibition, % at 20 µM; 820 compounds, 29% hits;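 active = inhibition averaging 50% or more, tested at 20 µM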;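 also: 0% = DMSO with enzyme and 100% = DMSO wells lacking diaphorase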
* marks the source's active call; other numbers are inactive results; x = no result given. Rule as the data show it, unless noted: active = inhibition above about 50%; inactive = the rest.

SMILES | Diaphorase act | PfG6PD inh | Lmaj promast | Diaphorase inh | G6PDH counter | DTT redox prof | PfGluPho conf | others
Cc1ccc(-c2nc3ccc([N+](=O)[O-])cc3[nH]2)cc1 | 0.9 | 99.0* | 41.1 | 9.0 | -5.8 | -1.5 | 38.4
CCN(CC)CCCN(Cc1cc2cc(OC)c(OC)cc2[nH]c1=O)C(=O)Nc1ccccc1 | 1 | -8.9 | 11.6 | -2.7 | 7.0 | 0.8 | x
CCc1cc2c(=O)c(-c3nc(C)cs3)coc2cc1O | x | 76.0* | x | x | x | x | 29.6
CCOC(=O)c1c(-c2ccc(C)o2)csc1NC(=O)COC(=O)c1cccs1 | 0.8 | 59.0* | -1.1 | 23.2 | 1.6 | 2.2 | -3.4
COC(=O)c1ccc(NC(=O)C2CCCN(S(=O)(=O)c3cnc[nH]3)C2)cc1 (stereo not given) | 1 | -4.0 | 5.2 | -2.0 | 0.7 | -1.2 | x
CC(C)NC(=S)NNc1nc2ccccc2s1 | 0.8 | 73.6* | 6.3 | 22.3 | 2.8 | 0.1 | 22.0
Cc1cc2cc(CN(Cc3ccc4c(c3)OCO4)C(=O)c3ccco3)c(=O)[nH]c2cc1C | 0.7 | 81.6* | 19.6 | 32.8 | 4.7 | 1.1 | 38.2
Cc1cccc(C=Nc2ccc3c4c(cccc24)CC3)c1O | 0.8 | 24.1 | 3.6 | 20.7 | -27.2 | 0.2 | x
Cc1ccc2nc(-c3ccccc3)cc(C(=O)N3CCc4ccccc4C3)c2c1 | 0.9 | 16.5 | 13.0 | 10.6 | -0.1 | 0.8 | x
CCCN(Cc1nnc(-c2ccccc2Cl)o1)C(=O)c1oc2ccccc2c1C | x | 14.7 | x | x | x | x | x
Cc1ccc2c(Cl)cc(Cl)c(OCC(=O)Nc3cccc(S(=O)(=O)N(C)C)c3)c2n1 | 0.8 | -2.9 | -5.1 | 15.9 | 15.3 | 1.3 | x
COc1cccc(C(=O)Nc2sc(C(C)C)cc2C(N)=O)c1OC | x | 97.7* | x | x | x | x | 23.2
CCOC(=O)c1cnc2ccc(C)cc2c1Sc1ccccc1C(=O)OC | 0.8 | 104.2* | -0.4 | 23.4 | 1.0 | -7.9 | 48.1* | Diaphorase 10uM=43.9;Diaphorase 30uM=38.9
CCOC(=O)N1CCC(N2CCN(c3ccccc3)CC2)CC1 | x | -6.5 | x | x | x | x | x
N#Cc1cc2c([nH]c1=S)CCCCCC2 | 0.9 | 62.9* | -0.9 | 14.0 | 4.2 | 2.3 | 21.9
Cc1cc(=O)[nH]c(SCC(=O)N2CCN(S(=O)(=O)c3ccccc3)C2)n1 | 1 | 1.8 | -10.2 | 3.2 | 6.4 | -0.1 | x
CCOC(=O)c1ccc(N=Cc2c(O)c3ccccc3oc2=O)cc1 | x | 2.3 | x | x | x | x | x
CCOC(=O)N1CCC(N2Cc3cccc(C(=O)Nc4cccc(F)c4)c3C2=O)CC1 | 0.8 | 4.8 | 19.6 | 18.0 | 0.9 | -0.3 | x
Cc1cccc(-c2nc3ccccc3c(=O)n2NC(=S)N(C)C)c1 | 1 | 61.8* | -5.3 | -0.7 | 0.9 | -0.2 | 32.1
Cc1cccc(NC2=C(NC(=O)c3ccccc3)C(=O)c3ccccc3C2=O)c1 | 0.7 | 83.5* | 51.9* | 33.6 | -18.3 | 3.3 | 68.6* | Diaphorase 10uM=41.4;Diaphorase 30uM=40.6
CCn1c(SCC(=O)NC2CCCCC2)nnc1-c1cccnc1 | x | 5.7 | x | x | x | x | x
CCCN(CC(=O)Nc1ccccc1OC)C(=O)c1nc2nc(C)ccn2n1 | x | -0.9 | x | x | x | x | x
Nc1nc(Sc2ccc([N+](=O)[O-])c3nonc23)c2[nH]cnc2n1 | x | 121.8* | x | x | x | x | 109.1* | Diaphorase 10uM=96.9*;Diaphorase 30uM=84.5*
O=S(=O)(N/N=C1\CC(c2ccccc2)Oc2ccccc21)c1ccccc1 (stereo not given) | 0.9 | -13.4 | 29.9 | 12.0 | 7.4 | 1.4 | x
COc1cc(NCc2ccccc2)c2ncn(Cc3ccccc3)c2c1 | x | 65.8* | x | x | x | x | 49.9* | Diaphorase 10uM=-10.8;Diaphorase 30uM=-9.6
COc1ccc(CN2C(=O)CC(C(=O)NCCc3ccc(S(N)(=O)=O)cc3)SC2=Nc2ccccc2)cc1 (stereo not given) | 1 | 15.7 | -3.5 | 3.1 | -2.5 | 0.0 | x
COc1ccc(-c2csc(NC(=O)COC(=O)c3ccco3)n2)cc1 | 0.9 | 59.9* | 4.0 | 7.0 | 15.9 | -0.2 | 15.9
